Experimental data reported in ChEMBL document CHEMBL1811814, “Synthesis and evaluation of indole, pyrazole, chromone and pyrimidine based conjugates for tumor growth inhibitory activities--development of highly efficacious cytotoxic agents” (Eur J Med Chem, 2010).

Tests used:
Type in all cases: functional
Parameters in all cases: scale not given: the % may be the effect or the level left
[1] = tested on: CCRF-CEM; experiment: Growth inhibition of human CCRF-CEM cells assessed tumor cell growth at 10^-5 M
In short: (§1)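 NCI 60-human-tumor-cell-line panel screen. Each compound was tested at a single concentration of 10^-5 M, and percent growth of tumor cells was recorded for each cell line. Growth inhibition was expressed from these percent-growth values.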

[2] = tested on: HL-60(TB); experiment: Growth inhibition of human HL-60(TB) cells assessed tumor cell growth at 10^-5 M
In short: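 HL-60(TB), part of the 60-line panel, tested at a single concentration of 10^-5 M. The read-out is percent tumor cell growth relative to untreated growth.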

[3] = tested on: K562; experiment: Growth inhibition of human K562 cells assessed tumor cell growth at 10^-5 M; in short: as §1
[4] = tested on: MOLT-4; experiment: Growth inhibition of human MOLT4 cells assessed tumor cell growth at 10^-5 M; in short: as §1
[5] = Growth inhibition of human […] cells assessed tumor cell growth at 10^-5 M; in short: as §1
[6] = tested on: A549; experiment: Growth inhibition of human A549 cells assessed tumor cell growth at 10^-5 M; in short: as §1
[7] = tested on: EKVX; experiment: Growth inhibition of human EKVX cells assessed tumor cell growth at 10^-5 M; in short: as §1
[8] = tested on: HOP-62; experiment: Growth inhibition of human HOP62 cells assessed tumor cell growth at 10^-5 M; in short: as §1
[9] = tested on: HOP-92; experiment: Growth inhibition of human HOP92 cells assessed tumor cell growth at 10^-5 M; in short: as §1
[10] = tested on: NCI-H226; experiment: Growth inhibition of human NCI-H226 cells assessed tumor cell growth at 10^-5 M; in short: as §1
[11] = tested on: NCI-H23; experiment: Growth inhibition of human NCI-H23 cells assessed tumor cell growth at 10^-5 M; in short: as §1
[12] = tested on: NCI-H322M; experiment: Growth inhibition of human NCI-H322M cells assessed tumor cell growth at 10^-5 M; in short: as §1
[13] = tested on: NCI-H460; experiment: Growth inhibition of human NCI-H460 cells assessed tumor cell growth at 10^-5 M; in short: as §1
[14] = tested on: NCI-H522; experiment: Growth inhibition of human NCI-H522 cells assessed tumor cell growth at 10^-5 M; in short: as §1
[15] = tested on: COLO 205; experiment: Growth inhibition of human COLO205 cells assessed tumor cell growth at 10^-5 M; in short: as §1
[16] = tested on: HCC 2998; experiment: Growth inhibition of human HCC2998 cells assessed tumor cell growth at 10^-5 M; in short: as §1
[17] = tested on: HCT-116; experiment: Growth inhibition of human HCT116 cells assessed tumor cell growth at 10^-5 M; in short: as §1
[18] = tested on: HCT-15; experiment: Growth inhibition of human HCT15 cells assessed tumor cell growth at 10^-5 M; in short: as §1
[19] = tested on: HT-29; experiment: Growth inhibition of human HT-29 cells assessed tumor cell growth at 10^-5 M; in short: as §1
[20] = tested on: KM12; experiment: Growth inhibition of human KM12 cells assessed tumor cell growth at 10^-5 M; in short: as §1
[21] = tested on: SW-620; experiment: Growth inhibition of human SW620 cells assessed tumor cell growth at 10^-5 M
In short: (§2)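 Single-dose screen at 10^-5 M across the 60 human tumor cell line panel, run to NCI standards. The value is the percent growth of each cell line in the presence of compound. Compounds active at this dose moved on to five-concentration testing (10^-4 to 10^-8 M).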

[22] = tested on: SF-268; experiment: Growth inhibition of human SF268 cells assessed tumor cell growth at 10^-5 M; in short: as §1
[23] = tested on: SF-295; experiment: Growth inhibition of human SF295 cells assessed tumor cell growth at 10^-5 M; in short: as §1
[24] = tested on: SF-539; experiment: Growth inhibition of human SF539 cells assessed tumor cell growth at 10^-5 M; in short: as §1
[25] = tested on: SNB-19; experiment: Growth inhibition of human SNB19 cells assessed tumor cell growth at 10^-5 M; in short: as §2
[26] = tested on: SNB-75; experiment: Growth inhibition of human SNB75 cells assessed tumor cell growth at 10^-5 M; in short: as §2
[27] = tested on: U-251; experiment: Growth inhibition of human U251 cells assessed tumor cell growth at 10^-5 M; in short: as §2
[28] = tested on: LOX IMVI; experiment: Growth inhibition of human LOXIMVI cells assessed tumor cell growth at 10^-5 M; in short: as §1
[29] = tested on: Malme-3M; experiment: Growth inhibition of human MALME-3M cells assessed tumor cell growth at 10^-5 M; in short: as §1
[30] = tested on: M14; experiment: Growth inhibition of human M14 cells assessed tumor cell growth at 10^-5 M; in short: as §1
[31] = tested on: MDA-MB-435; experiment: Growth inhibition of human MDA-MB-435 cells assessed tumor cell growth at 10^-5 M; in short: as §1
[32] = tested on: SK-MEL-2; experiment: Growth inhibition of human SK-MEL-2 cells assessed tumor cell growth at 10^-5 M; in short: as §1
[33] = tested on: SK-MEL-28; experiment: Growth inhibition of human SK-MEL-28 cells assessed tumor cell growth at 10^-5 M; in short: as §1
[34] = tested on: SK-MEL-5; experiment: Growth inhibition of human SK-MEL-5 cells assessed tumor cell growth at 10^-5 M; in short: as §1
[35] = tested on: UACC-257; experiment: Growth inhibition of human UACC257 cells assessed tumor cell growth at 10^-5 M; in short: as §2
[36] = tested on: UACC-62; experiment: Growth inhibition of human UACC62 cells assessed tumor cell growth at 10^-5 M; in short: as §2
[37] = tested on: IGROV-1; experiment: Growth inhibition of human IGROV1 cells assessed tumor cell growth at 10^-5 M; in short: as §1
[38] = tested on: OVCAR-3; experiment: Growth inhibition of human OVCAR3 cells assessed tumor cell growth at 10^-5 M; in short: as §1
[39] = tested on: OVCAR-4; experiment: Growth inhibition of human OVCAR4 cells assessed tumor cell growth at 10^-5 M; in short: as §1
[40] = tested on: OVCAR-5; experiment: Growth inhibition of human OVCAR5 cells assessed tumor cell growth at 10^-5 M; in short: as §1
[41] = tested on: OVCAR-8; experiment: Growth inhibition of human OVCAR8 cells assessed tumor cell growth at 10^-5 M; in short: as §1
[42] = tested on: NCI/ADR-RES; experiment: Growth inhibition of human NCI/ADR-RES cells assessed tumor cell growth at 10^-5 M; in short: as §1
[43] = tested on: SK-OV-3; experiment: Growth inhibition of human SKOV3 cells assessed tumor cell growth at 10^-5 M; in short: as §1
[44] = tested on: 786-0; experiment: Growth inhibition of human 786-0 cells assessed tumor cell growth at 10^-5 M; in short: as §1
[45] = tested on: A498; experiment: Growth inhibition of human A498 cells assessed tumor cell growth at 10^-5 M; in short: as §1
[46] = tested on: ACHN; experiment: Growth inhibition of human ACHN cells assessed tumor cell growth at 10^-5 M; in short: as §1
[47] = tested on: CAKI-1; experiment: Growth inhibition of human Caki1 cells assessed tumor cell growth at 10^-5 M; in short: as §1
[48] = tested on: RXF 393; experiment: Growth inhibition of human RXF393 cells assessed tumor cell growth at 10^-5 M; in short: as §1
[49] = tested on: SN12C; experiment: Growth inhibition of human SN12C cells assessed tumor cell growth at 10^-5 M; in short: as §1
[50] = tested on: TK-10; experiment: Growth inhibition of human TK10 cells assessed tumor cell growth at 10^-5 M; in short: as §2
[51] = tested on: UO-31; experiment: Growth inhibition of human UO31 cells assessed tumor cell growth at 10^-5 M; in short: as §2
[52] = tested on: PC-3; experiment: Growth inhibition of human PC3 cells assessed tumor cell growth at 10^-5 M; in short: as §1
[53] = tested on: DU-145; experiment: Growth inhibition of human DU145 cells assessed tumor cell growth at 10^-5 M; in short: as §1
[54] = tested on: MCF7; experiment: Growth inhibition of human MCF7 cells assessed tumor cell growth at 10^-5 M; in short: as §1
[55] = tested on: MDA-MB-231; experiment: Growth inhibition of human MDA-MB-231 cells assessed tumor cell growth at 10^-5 M; in short: as §1
[56] = Growth inhibition of human Hs 578T cells assessed tumor cell growth at 10^-5 M; in short: as §1
[57] = tested on: BT-549; experiment: Growth inhibition of human BT549 cells assessed tumor cell growth at 10^-5 M; in short: as §1
[58] = tested on: T47D; experiment: Growth inhibition of human T47D cells assessed tumor cell growth at 10^-5 M; in short: as §2
[59] = tested on: MDA-MB-468; experiment: Growth inhibition of human MDA-MB-468 cells assessed tumor cell growth at 10^-5 M; in short: as §1

## Cc1ccc(S(=O)(=O)n2cc(/C=C3\C(=O)Nc4ccccc43)c3ccccc32)cc1
[1]
  Activity: 95.6%
[2]
  Activity: 100.6%
[3]
  Activity: 85%
[4]
  Activity: 95.7%
[5]
  Activity: 80.7%
[6]
  Activity: 88.2%
[7]
  Activity: 93.8%
[8]
  Activity: 98.5%
[9]
  Activity: 67.4%
[10]
  Activity: 86.3%
[11]
  Activity: 89.8%
[12]
  Activity: 106.5%
[13]
  Activity: 97.3%
[14]
  Activity: 111.2%
[15]
  Activity: 54.4%
[16]
  Activity: 98.6%
[17]
  Activity: 92.5%
[18]
  Activity: 79.5%
[19]
  Activity: 104.5%
[20]
  Activity: 97%
[21]
  Activity: 103%
[22]
  Activity: 88.4%
[23]
  Activity: 97.1%
[24]
  Activity: 93.1%
[25]
  Activity: 85.2%
[26]
  Activity: 73.4%
[27]
  Activity: 86.4%
[28]
  Activity: 82.7%
[29]
  Activity: 111%
[30]
  Activity: 96%
[31]
  Activity: 93.2%
[32]
  Activity: 86.6%
[33]
  Activity: 86.8%
[34]
  Activity: 84.9%
[35]
  Activity: 84%
[36]
  Activity: 64%
[37]
  Activity: 73%
[38]
  Activity: 83.7%
[39]
  Activity: 70.1%
[40]
  Activity: 87.3%
[41]
  Activity: 91.2%
[42]
  Activity: 92.1%
[43]
  Activity: 99.1%
[44]
  Activity: 99.7%
[45]
  Activity: 102%
[46]
  Activity: 82.2%
[47]
  Activity: 53.7%
[48]
  Activity: 97.6%
[49]
  Activity: 88.3%
[50]
  Activity: 117.8%
[51]
  Activity: 60.9%
[52]
  Activity: 92.8%
[53]
  Activity: 101.5%
[54]
  Activity: 56.6%
[55]
  Activity: 66.4%
[56]
  Activity: 92.2%
[57]
  Activity: 97.5%
[58]
  Activity: 77.3%
[59]
  Activity: 117.2%

## O=C1/C(=C\c2cn(C(=O)c3c(Cl)cccc3Cl)c3ccccc23)c2ccccc2N1C(=O)c1c(Cl)cccc1Cl
[1]
  Activity: 87%
[2]
  Activity: 109%
[3]
  Activity: 85.2%
[4]
  Activity: 84%
[5]
  Activity: 75%
[6]
  Activity: 91.2%
[7]
  Activity: 99.4%
[8]
  Activity: 98.7%
[9]
  Activity: 48.5%
[10]
  Activity: 92.9%
[11]
  Activity: 96.6%
[12]
  Activity: 124%
[13]
  Activity: 114%
[14]
  Activity: 87.4%
[15]
  Activity: 69%
[16]
  Activity: 116%
[17]
  Activity: 82.5%
[18]
  Activity: 65.9%
[19]
  Activity: 108%
[20]
  Activity: 99.3%
[21]
  Activity: 117%
[22]
  Activity: 95.7%
[23]
  Activity: 90.6%
[24]
  Activity: 95%
[25]
  Activity: 97.3%
[26]
  Activity: 88.8%
[27]
  Activity: 87.1%
[28]
  Activity: 95.8%
[29]
  Activity: 94.9%
[30]
  Activity: 94.2%
[31]
  Activity: 112%
[32]
  Activity: 92.3%
[33]
  Activity: 103%
[34]
  Activity: 84.8%
[35]
  Activity: 104%
[36]
  Activity: 63.8%
[37]
  Activity: 69.9%
[38]
  Activity: 96.7%
[39]
  Activity: 104%
[40]
  Activity: 83.7%
[41]
  Activity: 94.1%
[42]
  Activity: 104%
[43]
  Activity: 93.4%
[44]
  Activity: 100%
[45]
  Activity: 126%
[46]
  Activity: 78.6%
[47]
  Activity: 67.5%
[48]
  Activity: 113%
[49]
  Activity: 92.7%
[50]
  Activity: 101%
[51]
  Activity: 72%
[52]
  Activity: 73.1%
[53]
  Activity: 135%
[54]
  Activity: 84.8%
[55]
  Activity: 74.3%
[56]
  Activity: 152%
[57]
  Activity: 85.3%
[58]
  Activity: 91.6%
[59]
  Activity: 126%
